Reference: ChEMBL document CHEMBL1157912, “Impact of nature and length of linker incorporated in agonists on toll-like receptor 9-mediated immune responses” (J Med Chem, 2010)
Calls of active or inactive are those of the source. The calls are words filed in the database; no cut-off is given here.

Assays:
[1] = biological target: T1, Toll-like receptor 9 (Homo sapiens) (UniProt Q9NR96); test: Induction of TLR9-mediated immune stimulation in human PBMC assessed as IL2R production at 2 ug/ml after 24 hrs by luminex multiplex assay (RVb = 0.02 +/- 0.01 ng/ml)
T1 sequence (whole entry): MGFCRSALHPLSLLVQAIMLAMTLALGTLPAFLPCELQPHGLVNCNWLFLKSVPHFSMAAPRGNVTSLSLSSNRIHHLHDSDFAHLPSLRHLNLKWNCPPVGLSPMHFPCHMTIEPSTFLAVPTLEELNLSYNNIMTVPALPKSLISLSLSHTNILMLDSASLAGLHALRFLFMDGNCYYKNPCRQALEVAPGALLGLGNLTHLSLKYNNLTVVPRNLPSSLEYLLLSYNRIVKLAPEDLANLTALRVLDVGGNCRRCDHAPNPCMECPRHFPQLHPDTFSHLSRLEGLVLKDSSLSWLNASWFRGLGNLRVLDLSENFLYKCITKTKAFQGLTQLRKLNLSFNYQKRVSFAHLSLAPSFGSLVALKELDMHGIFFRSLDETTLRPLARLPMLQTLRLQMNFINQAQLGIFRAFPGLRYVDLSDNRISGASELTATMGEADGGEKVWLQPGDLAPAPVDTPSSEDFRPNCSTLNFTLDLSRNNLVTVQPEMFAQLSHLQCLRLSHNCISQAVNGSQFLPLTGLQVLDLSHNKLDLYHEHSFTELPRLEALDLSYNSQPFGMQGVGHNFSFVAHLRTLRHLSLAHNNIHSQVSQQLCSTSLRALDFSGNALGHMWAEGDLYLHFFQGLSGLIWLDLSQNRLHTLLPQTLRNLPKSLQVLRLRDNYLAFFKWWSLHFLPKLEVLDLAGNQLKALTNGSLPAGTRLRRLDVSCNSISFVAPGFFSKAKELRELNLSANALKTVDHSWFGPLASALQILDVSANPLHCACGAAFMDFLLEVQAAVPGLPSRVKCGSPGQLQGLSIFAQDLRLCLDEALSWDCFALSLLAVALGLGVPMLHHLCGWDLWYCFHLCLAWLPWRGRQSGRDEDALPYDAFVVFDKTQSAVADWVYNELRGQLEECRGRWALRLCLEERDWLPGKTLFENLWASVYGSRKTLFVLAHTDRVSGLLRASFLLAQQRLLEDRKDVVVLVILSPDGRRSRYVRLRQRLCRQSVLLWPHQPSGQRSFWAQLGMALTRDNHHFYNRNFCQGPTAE

[2] = system: Mus musculus; test: Immunostimulatory activity in C57BL/6 mouse assessed as increase in serum IL12 level at 1 mg/kg, sc after 2 hrs by ELISA; type: functional, organism-based; parameters: dose 1 mg/kg
How it was run: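 Female C57BL/6 mice (n=3) received a single subcutaneous agonist dose of 1 mg/kg. Blood was taken by retro-orbital bleeding 2 h later, and serum IL-12 was measured by sandwich ELISA. Values are the mean of three mice ± SD.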

[3] = biological target: T1, Toll-like receptor 9 (Homo sapiens); test: Induction of TLR9-mediated human B cell proliferation assessed as [3H]thymidine uptake after 56 hrs by scintillation counting
How it was run: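 B cells were purified from human PBMCs (healthy volunteers), about 1 × 10⁵ cells, and stimulated with various agonist concentrations for 56 h. Cells were then pulsed with 0.75 μCi [³H]-thymidine and harvested 16 h later. Incorporation was counted by scintillation and reported as cpm.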

Row | Activity [1] [ng/mL] | Activity [3] | SMILES | Activity [2]
1 | 0.11 | Dose-dependent effect | Cc1cn([C@H]2C[C@H](OCCOCCOCCOCCOCCOCCOP(=O)(S)O[C@H]3C[C@H](n4cc(C)c(=O)[nH]c4=O)O[C@@H]3COP(=O)(S)O[C@H]3[C@@H](O)[C@H](n4ccc(N)nc4=O)O[C@@H]3COP(=O)(S)O[C@H]3C[C@H](n4cc(C)c(=O)[nH]c4=O)O[C@@H]3COP(=O)(S)O[C@H]3C[C@H](n4cc(C)c(=O)[nH]c4=O)O[C@@H]3COP(=O)(S)O[C@H]3C[C@H](n4ccc5c(=O)[nH]c(N)nc54)O[C@@H]3COP(=O)(S)O[C@H]3[C@@H](O)[C@H](n4ccc(N)nc4=O)O[C@@H]3COP(=O)(S)O[C@H]3C[C@H](n4cc(C)c(=O)[nH]c4=O)O[C@@H]3COP(=O)(S)O[C@H]3[C@@H](O)[C@H](n4cnc5c(=O)[nH]c(N)nc54)O[C@@H]3COP(=O)(S)O[C@H]3C[C@H](n4cc(C)c(=O)[nH]c4=O)O[C@@H]3COP(=O)(S)O[C@H]3[C@@H](O)[C@H](n4ccc(N)nc4=O)O[C@@H]3COP(=O)(S)O[C@H]3C[C@H](n4cc(C)c(=O)[nH]c4=O)O[C@@H]3CO)[C@@H](COP(=O)(S)O[C@H]3[C@@H](O)[C@H](n4ccc(N)nc4=O)O[C@@H]3COP(=O)(S)O[C@H]3C[C@H](n4cc(C)c(=O)[nH]c4=O)O[C@@H]3COP(=O)(S)O[C@H]3C[C@H](n4cc(C)c(=O)[nH]c4=O)O[C@@H]3COP(=O)(S)O[C@H]3C[C@H](n4ccc5c(=O)[nH]c(N)nc54)O[C@@H]3COP(=O)(S)O[C@H]3[C@@H](O)[C@H](n4ccc(N)nc4=O)O[C@@H]3COP(=O)(S)O[C@H]3C[C@H](n4cc(C)c(=O)[nH]c4=O)O[C@@H]3COP(=O)(S)O[C@H]3[C@@H](O)[C@H](n4cnc5c(=O)[nH]c(N)nc54)O[C@@H]3COP(=O)(S)O[C@H]3C[C@H](n4cc(C)c(=O)[nH]c4=O)O[C@@H]3COP(=O)(S)O[C@H]3[C@@H](O)[C@H](n4ccc(N)nc4=O)O[C@@H]3COP(=O)(S)O[C@H]3C[C@H](n4cc(C)c(=O)[nH]c4=O)O[C@@H]3CO)O2)c(=O)[nH]c1=O (some centres undefined) | inactive
2 | 0.07 | Dose-dependent effect | Cc1cn([C@H]2C[C@H](O[C@H]3C[C@@H](O)C[C@@H](OP(=O)(S)O[C@H]4C[C@H](n5cc(C)c(=O)[nH]c5=O)O[C@@H]4COP(=O)(S)O[C@H]4[C@@H](O)[C@H](n5ccc(N)nc5=O)O[C@@H]4COP(=O)(S)O[C@H]4C[C@H](n5cc(C)c(=O)[nH]c5=O)O[C@@H]4COP(=O)(S)O[C@H]4C[C@H](n5cc(C)c(=O)[nH]c5=O)O[C@@H]4COP(=O)(S)O[C@H]4C[C@H](n5ccc6c(=O)[nH]c(N)nc65)O[C@@H]4COP(=O)(S)O[C@H]4[C@@H](O)[C@H](n5ccc(N)nc5=O)O[C@@H]4COP(=O)(S)O[C@H]4C[C@H](n5cc(C)c(=O)[nH]c5=O)O[C@@H]4COP(=O)(S)O[C@H]4[C@@H](O)[C@H](n5cnc6c(=O)[nH]c(N)nc65)O[C@@H]4COP(=O)(S)O[C@H]4C[C@H](n5cc(C)c(=O)[nH]c5=O)O[C@@H]4COP(=O)(S)O[C@H]4[C@@H](O)[C@H](n5ccc(N)nc5=O)O[C@@H]4COP(=O)(S)O[C@H]4C[C@H](n5cc(C)c(=O)[nH]c5=O)O[C@@H]4CO)C3)[C@@H](COP(=O)(S)O[C@H]3[C@@H](O)[C@H](n4ccc(N)nc4=O)O[C@@H]3COP(=O)(S)O[C@H]3C[C@H](n4cc(C)c(=O)[nH]c4=O)O[C@@H]3COP(=O)(S)O[C@H]3C[C@H](n4cc(C)c(=O)[nH]c4=O)O[C@@H]3COP(=O)(S)O[C@H]3C[C@H](n4ccc5c(=O)[nH]c(N)nc54)O[C@@H]3COP(=O)(S)O[C@H]3[C@@H](O)[C@H](n4ccc(N)nc4=O)O[C@@H]3COP(=O)(S)O[C@H]3C[C@H](n4cc(C)c(=O)[nH]c4=O)O[C@@H]3COP(=O)(S)O[C@H]3[C@@H](O)[C@H](n4cnc5c(=O)[nH]c(N)nc54)O[C@@H]3COP(=O)(S)O[C@H]3C[C@H](n4cc(C)c(=O)[nH]c4=O)O[C@@H]3COP(=O)(S)O[C@H]3[C@@H](O)[C@H](n4ccc(N)nc4=O)O[C@@H]3COP(=O)(S)O[C@H]3C[C@H](n4cc(C)c(=O)[nH]c4=O)O[C@@H]3CO)O2)c(=O)[nH]c1=O (some centres undefined) | Active
3 | 0.06 | Dose-dependent effect | Cc1cn([C@H]2C[C@H](OCC(O)COP(=O)(S)O[C@H]3C[C@H](n4cc(C)c(=O)[nH]c4=O)O[C@@H]3COP(=O)(S)O[C@H]3[C@@H](O)[C@H](n4ccc(N)nc4=O)O[C@@H]3COP(=O)(S)O[C@H]3C[C@H](n4cc(C)c(=O)[nH]c4=O)O[C@@H]3COP(=O)(S)O[C@H]3C[C@H](n4cc(C)c(=O)[nH]c4=O)O[C@@H]3COP(=O)(S)O[C@H]3C[C@H](n4ccc5c(=O)[nH]c(N)nc54)O[C@@H]3COP(=O)(S)O[C@H]3[C@@H](O)[C@H](n4ccc(N)nc4=O)O[C@@H]3COP(=O)(S)O[C@H]3C[C@H](n4cc(C)c(=O)[nH]c4=O)O[C@@H]3COP(=O)(S)O[C@H]3[C@@H](O)[C@H](n4cnc5c(=O)[nH]c(N)nc54)O[C@@H]3COP(=O)(S)O[C@H]3C[C@H](n4cc(C)c(=O)[nH]c4=O)O[C@@H]3COP(=O)(S)O[C@H]3[C@@H](O)[C@H](n4ccc(N)nc4=O)O[C@@H]3COP(=O)(S)O[C@H]3C[C@H](n4cc(C)c(=O)[nH]c4=O)O[C@@H]3CO)[C@@H](COP(=O)(S)O[C@H]3[C@@H](O)[C@H](n4ccc(N)nc4=O)O[C@@H]3COP(=O)(S)O[C@H]3C[C@H](n4cc(C)c(=O)[nH]c4=O)O[C@@H]3COP(=O)(S)O[C@H]3C[C@H](n4cc(C)c(=O)[nH]c4=O)O[C@@H]3COP(=O)(S)O[C@H]3C[C@H](n4ccc5c(=O)[nH]c(N)nc54)O[C@@H]3COP(=O)(S)O[C@H]3[C@@H](O)[C@H](n4ccc(N)nc4=O)O[C@@H]3COP(=O)(S)O[C@H]3C[C@H](n4cc(C)c(=O)[nH]c4=O)O[C@@H]3COP(=O)(S)O[C@H]3[C@@H](O)[C@H](n4cnc5c(=O)[nH]c(N)nc54)O[C@@H]3COP(=O)(S)O[C@H]3C[C@H](n4cc(C)c(=O)[nH]c4=O)O[C@@H]3COP(=O)(S)O[C@H]3[C@@H](O)[C@H](n4ccc(N)nc4=O)O[C@@H]3COP(=O)(S)O[C@H]3C[C@H](n4cc(C)c(=O)[nH]c4=O)O[C@@H]3CO)O2)c(=O)[nH]c1=O (some centres undefined) | Active
